Most compounds without a hit are left out; they make up all but 5.8% or so of the library.
Pf Dd2 inh: inhibitors of Plasmodium falciparum Dd2 growth. P. falciparum Dd2 growth, SYBR Green, 72 h; stronger effect = lower value. activity change, % at 10 µM. hit rate 2.3% among 94,000. AID 1159554; in the data active = activity change below about -80%
T cruzi growth: T. cruzi proliferation inhibition; T. cruzi beta-gal in NIH3T3, GalScreen luminescence, 90 h; inhibition, % at 8.34 µM; hit rate 5.9% among 77,000; AID 624255;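 active = mean inhibition above about 93%, with at least 55% of replicates each passing it, limit read from the data, passing the limit was not always enough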
IDH1 R132H inh: inhibitors of human IDH1 R132H; hit rate 0.18% among 70,000; inhibition, % at 10 µM; IDH1 R132H reductase, diaphorase/resazurin fluorescence, 60 min; in the data active = inhibition above about 34%;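 note: 0% = DMSO and 100% = no enzyme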
KDM4C inh: KDM4C (human) demethylase inhibition; Q9H3R0; GST-KDM4C 2-372, H3K9me3 peptide, LANCE TR-FRET; inhibition, % at 12.5 µM; hit rate 0.15% among 96,000; AID 720574;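 active = mean replicate inhibition above about 25%, with at least 55% of replicates also reaching it, limit read from the data, passing the limit was not always enough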
Target sequence (Q9H3R0 2-372 limits assumed): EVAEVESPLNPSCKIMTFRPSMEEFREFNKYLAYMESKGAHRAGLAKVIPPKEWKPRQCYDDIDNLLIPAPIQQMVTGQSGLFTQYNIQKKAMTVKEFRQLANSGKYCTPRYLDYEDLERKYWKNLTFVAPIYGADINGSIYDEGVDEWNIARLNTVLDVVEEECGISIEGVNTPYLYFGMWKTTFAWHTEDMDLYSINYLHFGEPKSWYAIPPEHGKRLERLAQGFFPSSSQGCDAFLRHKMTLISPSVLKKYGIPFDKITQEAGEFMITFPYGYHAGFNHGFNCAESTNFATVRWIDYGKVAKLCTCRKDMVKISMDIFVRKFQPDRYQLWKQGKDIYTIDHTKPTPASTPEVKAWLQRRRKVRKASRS
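Test system – GST-tagged GASC-1 (JMJD2C) catalytic fragment, aa 2-372 · Medium – HEPES buffer, pH 7.5, plus ascorbate · Reagent – H3K9me3 peptide with Fe(II)/2OG · Compound – one test concentration per compound · Timing – 30 min reaction, 60 min detection, RT · Technique – TR-FRET with Eu antibody and ULight streptavidin, EDTA stop · Read-out basis – inhibition from TR-FRET ratio decrease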
* marks the source's active call; other numbers are inactive results.

`C[C@@H]1CN([C@@H](C)CO)C(=O)c2cc(NC(=O)Nc3cccc4ccccc34)ccc2O[C@@H]1CN(C)C(=O)Nc1ccc(C(F)(F)F)cc1` gave Pf Dd2 inh -37, T cruzi growth 70, IDH1 R132H inh -2 and KDM4C inh -4.
`CCCN(C)C[C@@H]1OCCCC[C@H](C)Oc2ccc(NC(=O)Nc3ccc4c(c3)OCO4)cc2C(=O)N([C@H](C)CO)C[C@@H]1C` gave Pf Dd2 inh -88*, T cruzi growth 50 and KDM4C inh -3.
Screening Cc1cccc(S(=O)(=O)N2CCCCN3[C@@H](CO)[C@H](c4ccc(-c5ccccc5)cc4)[C@@H]3C2)c1 returned Pf Dd2 inh 12 and T cruzi growth 94.
`Nc1nnc(SCC(=O)Nc2ccccc2C(=O)c2ccccc2)s1` gave IDH1 R132H inh 0.
`CCCNC(=O)C[C@@H]1C[C@H]2c3cc(N(C)C)ccc3O[C@H]2[C@@H](CO)O1` gave Pf Dd2 inh 10, T cruzi growth 28, IDH1 R132H inh -3 and KDM4C inh 28*.
`Cc1ccc(S(=O)(=O)N(CC(=O)Nc2ccccc2C)C2CCCCC2)cc1` gave IDH1 R132H inh 0.
C[C@H](CO)N1C[C@H](C)[C@@H](CN(C)C(=O)Nc2ccc(-c3ccccc3)cc2)OCc2ccccc2-c2c(n(C)c3ccccc23)C1=O was read as Pf Dd2 inh -94* and KDM4C inh -2.
COc1cccc(-c2ccc3c(c2)[C@@H]2[C@@H](CCN2C(=O)C2CCCC2)[C@H](CO)N3)c1 was read as Pf Dd2 inh -86* and KDM4C inh -3.
Screening CO[C@@H]1CN(C)C(=O)c2cc(NC(=O)Nc3ccc(Cl)c(Cl)c3)ccc2OC[C@@H](C)NC[C@@H]1C returned Pf Dd2 inh -86*, T cruzi growth -58 and KDM4C inh -2.
For C[C@@H]1CCCCO[C@H](CN(C)Cc2ccc(C(=O)O)cc2)[C@H](C)CN([C@H](C)CO)C(=O)c2cc(NC(=O)Cc3ccccc3)ccc2O1 the results were Pf Dd2 inh 17, T cruzi growth -34, IDH1 R132H inh -3 and KDM4C inh 1.
COc1ccc2c3c(n(C)c2c1)[C@@H](CO)N(C(=O)C1CC1)CC31CCN(C(=O)Nc2cccc(F)c2)CC1 was read as Pf Dd2 inh -91* and KDM4C inh -3.
For COc1ccc2c3c([nH]c2c1)[C@@H](CO)N(Cc1ccccc1OC)CC31CCN(C(C)=O)CC1 the results were Pf Dd2 inh 52.
Screening C[C@@H]1CN([C@@H](C)CO)C(=O)Cc2cc(NC(=O)Cc3ccccc3)ccc2O[C@H]1CN(C)Cc1ccc(C(F)(F)F)cc1 returned Pf Dd2 inh -29, T cruzi growth 94, IDH1 R132H inh 2 and KDM4C inh 5.
`CN(C)c1ccc2c(c1)[C@@H]1C[C@H](CC(=O)NCc3ccccc3)O[C@@H](CO)[C@@H]1O2` gave Pf Dd2 inh -36, T cruzi growth 42, IDH1 R132H inh -2 and KDM4C inh 47*.
Screening Cc1cc(C(=O)Nc2cccc3c2O[C@@H](CN(C)Cc2ccc(C(=O)Nc4ccccc4N)cc2)[C@H](C)CN([C@H](C)CO)C3=O)n(C)n1 returned Pf Dd2 inh -92*, T cruzi growth 98, IDH1 R132H inh 0 and KDM4C inh 16.
CC(=O)N1CC[C@@H]2[C@@H](CO)Nc3ccc(C#Cc4ccccc4F)cc3[C@@H]21 was read as Pf Dd2 inh -83*, T cruzi growth 81 and KDM4C inh -2.
For CC(C)CC#Cc1ccc2c(c1)O[C@H](CN(C)C(=O)NC(C)C)[C@H](C)CN([C@@H](C)CO)S2(=O)=O the results were Pf Dd2 inh -28, T cruzi growth 73, IDH1 R132H inh 0 and KDM4C inh 1.
Screening O=S(=O)(c1ccccc1F)N1CC[C@H]2[C@H](CO)Nc3ccc(C4=CCCCC4)cc3[C@H]21 returned Pf Dd2 inh -59, T cruzi growth -7 and KDM4C inh -2.
Screening O=S(=O)(c1ccccc1)N1CC[C@@H]2[C@@H](CO)Nc3ccc(C#Cc4ccccc4F)cc3[C@@H]21 returned Pf Dd2 inh -32, T cruzi growth 79 and KDM4C inh 0.
For CO[C@@H]1CC[C@@H]2CCN(C)C(=O)C[C@H](c3ccccc3)CN(C)C(=O)c3cccc(C#N)c3OC[C@H]1O2 the results were T cruzi growth 2 and KDM4C inh 0.
`COc1ccc(-c2ccc([C@@H]3[C@@H](CO)N(C(=O)C4CCCC4)[C@H]3C#N)cc2)cc1` gave Pf Dd2 inh -13, T cruzi growth 76 and KDM4C inh -1.
Screening Cc1ccc(S(=O)(=O)N(C)C[C@H]2Oc3ccc(NC(=O)NC(C)C)cc3C(=O)N([C@@H](C)CO)C[C@@H]2C)cc1 returned Pf Dd2 inh -32, T cruzi growth 13, IDH1 R132H inh -8 and KDM4C inh 0.
For Nc1nnc(SCC(=O)Nc2ccc(F)c(Cl)c2)n1-c1ccccc1 the results were IDH1 R132H inh 0.
Screening COc1ccccc1-c1ccc2c(c1)O[C@@H](CN(C)S(=O)(=O)c1ccc(F)cc1)[C@H](C)CN([C@H](C)CO)S2(=O)=O returned Pf Dd2 inh 36, T cruzi growth 18, IDH1 R132H inh -1 and KDM4C inh -1.
For FC(F)(F)c1cccc(CN2[C@@H]3CNC[C@H]2[C@@H]3c2ccc(-c3cccnc3)cc2)c1 the results were Pf Dd2 inh -84* and KDM4C inh 0.
`C[C@H]1CN([C@@H](C)CO)S(=O)(=O)c2ccc(C#CC3CCCCC3)cc2O[C@H]1CN(C)C(=O)Cc1ccncc1` gave Pf Dd2 inh -18, T cruzi growth 42 and KDM4C inh -1.
Screening CCOc1ccc2nc(NS(=O)(=O)c3ccc4c5c(cccc35)C(=O)N4)sc2c1 returned IDH1 R132H inh 2.
Screening C[C@@H]1CN([C@@H](C)CO)C(=O)Cc2cc(NC(=O)Nc3ccc4c(c3)OCO4)ccc2O[C@@H]1CN(C)CC1CC1 returned Pf Dd2 inh -88*, T cruzi growth -40, IDH1 R132H inh 2 and KDM4C inh 0.
For COc1ccc(S(=O)(=O)N(C)C[C@@H]2OCCCC[C@H](C)Oc3ccc(NC(=O)Cc4ccccc4)cc3C(=O)N([C@@H](C)CO)C[C@@H]2C)cc1 the results were Pf Dd2 inh -83*, T cruzi growth 102, IDH1 R132H inh 0 and KDM4C inh -2.
Screening C[C@H](CO)N1C[C@H](C)[C@H](CN(C)Cc2ccc(Oc3ccccc3)cc2)Oc2ccc(NC(=O)Cc3cn(C)c4ccccc34)cc2CC1=O returned Pf Dd2 inh -83*, T cruzi growth 36 and KDM4C inh -1.
